According to ChEMBL document CHEMBL1130383, “Anesthetic activity of novel water-soluble 2 beta-morpholinyl steroids and their modulatory effects at GABAA receptors” (J Med Chem, 1997):

Columns and labels:
Mus musculus = assay: Hypnotic dose was determined by observing loss of righting reflex for a minimum period of 30 sec in 50% of treated mice after i.v. administration.; assay type: functional
Summary of the method: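 Male CFLP mice (25–35 g), tested in the light period. Groups of eight received an i.v. lateral tail vein injection over 10 s (10 mL kg-1) on a μmol/kg dose series, e.g. 2–16, with extra doses added. Vehicle was saline for amine salts; standards were in HPCD/saline, emulsion or saline. HD50 with 95% confidence limits was obtained by probit analysis of the fraction showing LRR ≥30 s.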

[1] = target: GABA-A receptor; anion channel (Bos taurus) (UniProt P10063+P08220+P20237+P08219+P10064+P22300); assay: Concentration required to potentiate GABA-evoked currents in voltage-clamped bovine chromaffin cells by 300%; assay type: functional
Summary of the method: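 Adult bovine chromaffin cells, primary culture, recorded 4 h to 2 days after plating. Whole-cell patch clamp, continuous superfusion with 140 mM NaCl, 2.8 mM KCl, 2 mM MgCl2, 1 mM CaCl2, 10 mM HEPES (pH 7.2). CsCl-based pipette solution, room temperature (18–22 °C). Currents filtered at 500 Hz. Steroid concentration enhancing the GABA-evoked response by 300% of control was interpolated; mean ± SEM of N cells.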

[2] = target: GABA-A receptor; anion channel; assay: The concentration required to inhibit 50% of binding of [35S]TBPS to Gamma-aminobutyric acid A receptor to rat whole brain membranes.; assay type: cell membranes

SMILES	HD50 (Mus musculus)	POT [1]	IC50 [2]
CC[C@H]1CN([C@H]2C[C@@]3(C)[C@@H](CC[C@@H]4[C@@H]3CC[C@]3(C)[C@@H](C(C)=O)CC[C@@H]43)C[C@@H]2O)CCO1	22.7 µM/kg		
CC(=O)[C@H]1CC[C@H]2[C@@H]3CC[C@H]4C[C@H](O)[C@@H](N5CCOCC5)C[C@]4(C)[C@H]3CC[C@]12C	22.2 µM/kg	215 nM	
CCC[C@H]1CN([C@H]2C[C@@]3(C)[C@@H](CC[C@H]4[C@@H]5CC[C@H](C(C)=O)[C@@]5(C)CC(=O)[C@@H]43)C[C@@H]2O)CCO1	10.8 µM/kg		0.948 µM
CC(=O)[C@H]1CC[C@H]2[C@@H]3CC[C@H]4C[C@H](O)[C@@H](N5CCO[C@@H](Cc6ccccc6)C5)C[C@]4(C)[C@H]3C(=O)C[C@]12C	12.8 µM/kg		0.1 µM
CC(=O)SCC(=O)[C@H]1CC[C@H]2[C@@H]3CC[C@H]4C[C@H](O)[C@@H](N5CCOC(C)(C)C5)C[C@]4(C)[C@H]3C(=O)C[C@]12C	7.9 µM/kg	245 nM	0.261 µM
CC(=O)[C@H]1CC[C@H]2[C@@H]3CC[C@H]4C[C@H](O)[C@@H](N5CCOC(c6ccccc6)(c6ccccc6)C5)C[C@]4(C)[C@H]3C(=O)C[C@]12C	49.9 µM/kg		0.497 µM
CCC[C@@H]1CN([C@H]2C[C@@]3(C)[C@@H](CC[C@H]4[C@@H]5CC[C@H](C(C)=O)[C@@]5(C)CC(=O)[C@@H]43)C[C@@H]2O)CCO1	6.4 µM/kg		0.142 µM
CC(=O)[C@H]1CC[C@H]2[C@@H]3CC[C@H]4C[C@H](O)[C@@H](N5CC(C)(C)SC(C)(C)C5)C[C@]4(C)[C@H]3C(=O)C[C@]12C	61.8 µM/kg		0.231 µM
CC(=O)OCC(=O)[C@H]1CC[C@H]2[C@@H]3CC[C@H]4C[C@H](O)[C@@H](N5CCOCC5)C[C@]4(C)[C@H]3CC[C@]12C	31 µM/kg	660 nM	0.27 µM
CC(=O)[C@H]1CC[C@H]2[C@@H]3CC[C@H]4C[C@H](O)[C@@H](N5CCO[C@H](C)C5)C[C@]4(C)[C@H]3C(=O)C[C@]12C	17 µM/kg		1.14 µM
C[C@]12C[C@H](N3CCOCC3)[C@@H](O)C[C@@H]1CC[C@H]1[C@@H]3CC[C@H](C(=O)CO)[C@@]3(C)CC(=O)[C@@H]12	198.2 µM/kg		1.16 µM
CC1(C)CN([C@H]2C[C@@]3(C)[C@@H](CC[C@H]4[C@@H]5CC[C@H](C(=O)CN=[N+]=[N-])[C@@]5(C)CC(=O)[C@@H]43)C[C@@H]2O)CCO1	10.7 µM/kg		2.17 µM
C[C@]12C[C@H](N3CCOCC3)[C@@H](O)C[C@@H]1CC[C@@H]1[C@@H]2CC[C@]2(C)[C@@H](C(=O)CO)CC[C@@H]12	31.6 µM/kg	2300 nM	3.04 µM
CCC1(CC)CN([C@H]2C[C@@]3(C)[C@@H](CC[C@H]4[C@@H]5CC[C@H](C(C)=O)[C@@]5(C)CC(=O)[C@@H]43)C[C@@H]2O)CCO1	12 µM/kg		0.079 µM
CCO[C@H]1C[C@@]2(C)[C@@H](CC[C@@H]3[C@@H]2[C@H](N(C)C)C[C@]2(C)[C@@H](C(C)=O)CC[C@@H]32)C[C@@H]1O [MINAXOLONE]	7.3 µM/kg		
CC(=O)OCC(=O)[C@H]1CC[C@H]2[C@@H]3CC[C@H]4C[C@H](O)[C@@H](N5CCOC(C)(C)C5)C[C@]4(C)[C@H]3C(=O)C[C@]12C	21.1 µM/kg	1300 nM	0.951 µM
C[C@]12CC[C@@H](O)C[C@@H]1CC[C@@H]1[C@@H]2CC[C@]2(C)[C@@H](C(=O)CO)CC[C@@H]12	18.5 µM/kg	300 nM	0.22 µM
CC1(C)CN([C@H]2C[C@@]3(C)[C@@H](CC[C@@H]4[C@@H]3CC[C@]3(C)[C@@H](C(=O)CO)CC[C@@H]43)C[C@@H]2O)CCO1	18.4 µM/kg	310 nM	0.267 µM
CC(=O)[C@H]1CC[C@H]2[C@@H]3CC[C@H]4C[C@H](O)[C@@H](N5CCSCC5)C[C@]4(C)[C@H]3C(=O)C[C@]12C	20 µM/kg		1.39 µM
CC1(C)CN([C@H]2C[C@@]3(C)[C@@H](CC[C@@H]4[C@@H]3CC[C@]3(C)[C@@H](C(=O)CCl)CC[C@@H]43)C[C@@H]2O)CCO1	17.6 µM/kg	380 nM	0.039 µM

SMILES	HD50 (Mus musculus)	POT [1]	IC50 [2]
CC(=O)[C@H]1CC[C@H]2[C@@H]3CC[C@H]4C[C@H](O)[C@@H](N5CCOC(C)(C)C5)C[C@]4(C)[C@H]3CC[C@]12C	17.4 µM/kg	120 nM	0.107 µM
CC(=O)[C@H]1CC[C@H]2[C@@H]3CC[C@H]4C[C@H](O)[C@@H](N5CCOC(C)(C)C5)C[C@]4(C)[C@H]3C(=O)C[C@]12C	9.8 µM/kg	700 nM	
CC(=O)[C@H]1CC[C@H]2[C@@H]3CC[C@@H]4C[C@H](O)CC[C@]4(C)[C@H]3CC[C@]12C [ELTANOLONE]	9.5 µM/kg	115 nM	0.117 µM
CC(=O)SCC(=O)[C@H]1CC[C@H]2[C@@H]3CC[C@H]4C[C@H](O)[C@@H](N5CCOCC5)C[C@]4(C)[C@H]3CC[C@]12C	33.8 µM/kg		0.235 µM
CC(=O)[C@H]1CC[C@H]2[C@@H]3CC[C@H]4C[C@H](O)CC[C@]4(C)[C@H]3CC[C@]12C [BREXANOLONE]	10 µM/kg	105 nM	0.091 µM
CC(=O)[C@H]1CC[C@H]2[C@@H]3CC[C@H]4C[C@H](O)[C@@H](N5CCO[C@H](Cc6ccccc6)C5)C[C@]4(C)[C@H]3C(=O)C[C@]12C	12.6 µM/kg		0.131 µM
CC[C@@H]1CN([C@H]2C[C@@]3(C)[C@@H](CC[C@@H]4[C@@H]3CC[C@]3(C)[C@@H](C(C)=O)CC[C@@H]43)C[C@@H]2O)CCO1	11.2 µM/kg		0.91 µM
CC(=O)[C@H]1CC[C@H]2[C@@H]3CC[C@H]4C[C@H](O)[C@@H](N5CCO[C@@H](C)C5)C[C@]4(C)[C@H]3CC[C@]12C	29 µM/kg		0.424 µM
CC1(C)CN([C@H]2C[C@@]3(C)[C@@H](CC[C@H]4[C@@H]5CC[C@H](C(=O)CSC#N)[C@@]5(C)CC(=O)[C@@H]43)C[C@@H]2O)CCO1	10 µM/kg		0.316 µM
CC[C@H]1CN([C@H]2C[C@@]3(C)[C@@H](CC[C@H]4[C@@H]5CC[C@H](C(C)=O)[C@@]5(C)CC(=O)[C@@H]43)C[C@@H]2O)CCO1	15.1 µM/kg		1.49 µM
CC(=O)[C@H]1CC[C@H]2[C@@H]3CC[C@H]4C[C@H](O)[C@@H](N5CCSCC5)C[C@]4(C)[C@H]3CC[C@]12C	40.5 µM/kg		
CC(=O)[C@H]1CC[C@H]2[C@@H]3CC[C@H]4C[C@H](O)[C@@H](N5C[C@@H](C)O[C@@H](C)C5)C[C@]4(C)[C@H]3CC[C@]12C	26 µM/kg		
CCCCC1(CCCC)CN([C@H]2C[C@@]3(C)[C@@H](CC[C@H]4[C@@H]5CC[C@H](C(C)=O)[C@@]5(C)CC(=O)[C@@H]43)C[C@@H]2O)CCO1	31.1 µM/kg		0.053 µM
CC(=O)OCC(=O)[C@H]1CC[C@H]2[C@@H]3CC[C@H]4C[C@H](O)[C@@H](N5CCOC(C)(C)C5)C[C@]4(C)[C@H]3CC[C@]12C	16.9 µM/kg		0.387 µM
C[C@]12C[C@H](N3CCOCC3)[C@@H](O)C[C@@H]1CC[C@@H]1[C@@H]2CC[C@]2(C)[C@@H](C(=O)CBr)CC[C@@H]12	22.8 µM/kg		0.148 µM
CC(=O)[C@H]1CC[C@H]2[C@@H]3CC[C@H]4C[C@H](O)[C@@H](N5CCSC(C)(C)C5)C[C@]4(C)[C@H]3CC[C@]12C	51.9 µM/kg		0.115 µM
CC(=O)[C@H]1CC[C@H]2[C@@H]3CC[C@H]4C[C@H](O)[C@@H](N5CCO[C@H](CC(C)C)C5)C[C@]4(C)[C@H]3C(=O)C[C@]12C	6.5 µM/kg		0.053 µM
CC(=O)[C@H]1CC[C@H]2[C@@H]3CC[C@H]4C[C@H](O)[C@@H](N5CC(C)(C)OC(C)(C)C5)C[C@]4(C)[C@H]3C(=O)C[C@]12C	8.3 µM/kg		0.127 µM
CC(=O)[C@H]1CC[C@H]2[C@@H]3CC[C@H]4C[C@H](O)CC[C@]4(C)[C@H]3C(=O)C[C@]12C [ALFAXALONE]	6.3 µM/kg	700 nM	
